# Key:
# [1] = Drug metabolism in rat liver lysosomal homogenate after 2 hrs by LC-MS analysis; format: ADME, tissue-based; conditions: tissue homogenate
# Summary of the method: (§1)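 Conjugate at 0.1 µg/µL in 0.2 M NaOAc pH 5.0, mixed 1:1 (w/w) with rat liver lysosomal homogenate (protein 17.4 µg/µL by BCA). Incubated at 37°C; aliquots taken at 5 min and 1, 2, 4, 6, 8 and 24 h. Fragments identified by ESI ion-trap LC-MS on a C18 column with a formic acid/acetonitrile gradient, positive mode, m/z 100–2500.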
# Serum = assay: Metabolic stability […] assessed as alpha-chymotrypsin-mediated compound degradation after 24 hrs by LC-MS analysis; format: ADME, cell-free
# Summary of the method: (§2)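 Digestion with α-chymotrypsin at an enzyme:substrate ratio of 1:50 (w/w) in 100 mM Tris-HCl/10 mM CaCl₂, pH 7.8, at 25°C. Aliquots taken at 5 min and 1, 2, 4, 6, 8 and 24 h, quenched with acetic acid, and analysed by LC-MS for intact conjugate and cleavage fragments.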
# HT-29 [2] = assay: Cellular uptake in human HT-29 cells after 6 hrs by flow cytometer; format: ADME, cell-based; conditions: ht-29, 6 h
# Summary of the method: (§3)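 Cells plated at 1 x 10^5 per well, grown 24 h at 37°C, then exposed to conjugate in serum-free medium (0.16–100 µM) for 6 h at 37°C. Cells detached with trypsin/EDTA, resuspended in FCS-free medium and analysed by flow cytometry. Read-out is the percentage of daunorubicin-positive living cells. Duplicate samples at each concentration; each experiment repeated twice.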
# HT-29 [3] = assay: Cytostatic activity against human HT-29 cells compound incubated for 6 hrs followed by compound wash out measured after 72 hrs by MTT assay; format: functional, cell-based
# Summary of the method: (§4)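 Cells plated at 5×10^3 per well and grown 24 h. Exposed 6 h to compound in serum-free RPMI-1640 (2.6×10^-4–10^2 µM, six parallels per concentration), washed twice, then cultured 72 h in serum-containing medium. MTT added at 367 µg/mL final for 3.5 h; crystals dissolved in DMSO; OD540 minus OD620 read. Cytostasis% = [1−(OD_treated/OD_control)]×100; IC50 taken from a sigmoidal fit. Three independent experiments, averaged.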
# MCF7 [4] = assay: Cellular uptake in human MCF7 cells after 6 hrs by flow cytometer; format: ADME, cell-based; conditions: mcf7, 6 h; summary of the method: as §3
# [5] = Chemical stability of the compound in serum-free DMEM cell culture media after 6 hrs by RP-HPLC analysis; format: physicochemical
# Summary of the method: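 Conjugate dissolved in water (20% of final volume), then diluted with serum-free DMEM to a final 0.5 mg/mL. Incubated at 37°C for 6 h with hourly sampling. Monitored by analytical RP-HPLC on a C18 or CN column, gradient of 0.1% TFA water/MeCN, detection at 220 nm.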
# [6] = Metabolic stability […] assessed as alpha-chymotrypsin-mediated compound degradation after 6 hrs by LC-MS analysis; format: ADME, cell-free; conditions: read-out: Drug degradation; summary of the method: as §2
# [7] = Drug metabolism in rat liver lysosomal homogenate after 24 hrs by LC-MS analysis; format: ADME, tissue-based; conditions: tissue homogenate; summary of the method: as §1
# MCF7 [8] = assay: Cytostatic activity against human MCF7 cells compound incubated for 6 hrs followed by compound wash out measured after 72 hrs by MTT assay; format: functional, cell-based; summary of the method: as §4
# [9] = Metabolic stability […] assessed as alpha-chymotrypsin-mediated compound degradation after 8 hrs by LC-MS analysis; format: ADME, cell-free; conditions: read-out: Drug degradation; summary of the method: as §2
# [10] = Octanol-water partition coefficient, log P of the compound by shake flask method; format: physicochemical
# Summary of the method: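 Shake-flask octanol/water partitioning with RP-HPLC quantitation. P calculated as the ratio of octanol to water HPLC peak areas, then converted to logP.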
# MCF7 [11] = assay: Cellular uptake in human MCF7 cells at 4 uM after 6 hrs by flow cytometer; format: ADME, cell-based; conditions: mcf7, 6 h; summary of the method: as §3
# HT-29 [12] = assay: Cellular uptake in human HT-29 cells at 100 uM after 6 hrs by flow cytometer; format: ADME, cell-based; conditions: ht-29, 6 h
# Summary of the method: (§5)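 Cells were seeded at 1 x 10^5 per well and grown 24 h. MCF-7 were kept in DMEM and HT-29 in RPMI-1640, each with 10% FCS, at 37°C and 5% CO2. Cells were exposed to bioconjugate in serum-free medium (0.16–100 µM) for 6 h at 37°C, then detached with trypsin/EDTA. Flow cytometry gave % daunorubicin-positive living cells; duplicates, two independent experiments, mean ± SD.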
# [13] = Metabolic stability in human serum assessed as alpha-chymotrypsin-mediated compound degradation after 4 hrs by LC-MS analysis; format: ADME, cell-free; conditions: Tris-HCl/CaCl2 buffer; in the assay text read “in Tris-HCl/CaCl2 buffer” for “in human serum”; read-out: Drug degradation; summary of the method: as §2
# [14] = Metabolic stability in presence of alpha-chymotrypsin assessed as compound remaining after 6 hrs by LC-MS analysis
# MCF7 [15] = assay: Cellular uptake in human MCF7 cells at 20 uM after 6 hrs by flow cytometer; format: ADME, cell-based; conditions: mcf7, 6 h; summary of the method: as §5
# HT-29 [16] = assay: Cellular uptake in human HT-29 cells at 20 uM after 6 hrs by flow cytometer; format: ADME, cell-based; conditions: ht-29, 6 h; summary of the method: as §5
# MCF7 [17] = assay: Cellular uptake in human MCF7 cells at 100 uM after 6 hrs by flow cytometer; format: ADME, cell-based; conditions: mcf7, 6 h; summary of the method: as §5
# [18] = target: T1, Gonadotropin-releasing hormone receptor (Homo sapiens, UniProt P30968); assay: Displacement of [125I][D-Trp6]GnRH1 from GnRH receptor expressed in human prostate cancer membrane by gamma counting; format: cell membranes, Prostate gland
# T1 sequence (P30968 whole entry): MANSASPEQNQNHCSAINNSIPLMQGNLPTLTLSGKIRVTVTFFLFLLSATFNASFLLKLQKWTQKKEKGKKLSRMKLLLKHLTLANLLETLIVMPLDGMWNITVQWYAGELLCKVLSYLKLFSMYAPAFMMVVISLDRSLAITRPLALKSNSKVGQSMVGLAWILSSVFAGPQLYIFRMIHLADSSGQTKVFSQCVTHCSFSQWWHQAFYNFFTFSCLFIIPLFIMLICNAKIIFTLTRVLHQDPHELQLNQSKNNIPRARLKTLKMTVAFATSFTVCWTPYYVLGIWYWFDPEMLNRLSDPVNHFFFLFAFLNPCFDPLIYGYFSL
# Summary of the method: (§6)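 Membranes came from autopsy anterior pituitary or a surgical prostate cancer specimen, homogenized in 50 mM Tris-HCl pH 7.4 with protease inhibitors and ultracentrifuged. 50–160 µg protein was incubated with 60-80,000 cpm [125I][D-Trp6]GnRH-I and competitor (10^-12–10^-6 M). Bound ligand was pelleted through ice-cold 1.5% BSA buffer and gamma-counted. IC50 (50% inhibition of specific binding) came from curve fitting; mean ± SE of 2–3 experiments, duplicate or triplicate.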
# [19] = target: T1, Gonadotropin-releasing hormone receptor; assay: Displacement of [125I][D-Trp6]GnRH1 from GnRH receptor expressed in human pituitary membrane by gamma counting; format: cell membranes; summary of the method: as §6
Compound,Drug metabolism [1],Stability (Serum),Drug uptake (HT-29 [2]),IC50 (HT-29 [3]),Drug uptake (MCF7 [4]),Stability [5],metabolised at 6 h [6],Drug metabolism [7],IC50 (MCF7 [8]),further results
C/C=C/C(=O)NCCCC[C@H](NC(=O)[C@H](Cc1c[nH]c2ccccc12)NC(=O)[C@H](Cc1cnc[nH]1)NC(=O)[C@@H]1CCC(=O)N1)C(=O)N[C@@H](Cc1cnc[nH]1)C(=O)N[C@@H](CC(=O)O)C(=O)N[C@@H](Cc1c[nH]c2ccccc12)C(=O)N[C@@H](CCCCNC(=O)CO/N=C(\C)[C@]1(O)Cc2c(O)c3c(c(O)c2[C@@H](O[C@H]2C[C@H](N)[C@H](O)[C@H](C)O2)C1)C(=O)c1c(OC)cccc1C3=O)C(=O)N1CCC[C@H]1C(=O)NCC(N)=O,Active,Unstable,Dose-dependent effect,13.6 µM,Dose-dependent effect,Stable,50%,Active,1.6 µM,
COc1cccc2c1C(=O)c1c(O)c3c(c(O)c1C2=O)C[C@@](O)(/C(C)=N/OCC(=O)NCCCC[C@H](NC(=O)[C@H](Cc1c[nH]c2ccccc12)NC(=O)[C@H](CC(=O)O)NC(=O)[C@H](Cc1cnc[nH]1)NC(=O)[C@H](CCCCNC(=O)CC(C)C)NC(=O)[C@H](Cc1c[nH]c2ccccc12)NC(=O)[C@H](Cc1cnc[nH]1)NC(=O)[C@@H]1CCC(=O)N1)C(=O)N1CCC[C@H]1C(=O)NCC(N)=O)C[C@@H]3O[C@H]1C[C@H](N)[C@H](O)[C@H](C)O1,Active,Unstable,Dose-dependent effect,16.4 µM,Dose-dependent effect,Stable,34%,Active,2.5 µM,metabolised at 8 h [9]: 50%
CCCCCC(=O)NCCCC[C@H](NC(=O)[C@H](Cc1c[nH]c2ccccc12)NC(=O)[C@H](Cc1cnc[nH]1)NC(=O)[C@@H]1CCC(=O)N1)C(=O)N[C@@H](Cc1cnc[nH]1)C(=O)N[C@@H](CC(=O)O)C(=O)N[C@@H](Cc1c[nH]c2ccccc12)C(=O)N[C@@H](CCCCNC(=O)CO/N=C(\C)[C@]1(O)Cc2c(O)c3c(c(O)c2[C@@H](O[C@H]2C[C@H](N)[C@H](O)[C@H](C)O2)C1)C(=O)c1c(OC)cccc1C3=O)C(=O)N1CCC[C@H]1C(=O)NCC(N)=O,Active,,Dose-dependent effect,20.1 µM,Dose-dependent effect,Stable,30%,Active,1.5 µM,Drug degradation (Serum): 90%
CCCCCCCCCCCCCC(=O)NCCCC[C@H](NC(=O)[C@H](Cc1c[nH]c2ccccc12)NC(=O)[C@H](Cc1cnc[nH]1)NC(=O)[C@@H]1CCC(=O)N1)C(=O)N[C@@H](Cc1cnc[nH]1)C(=O)N[C@@H](CC(=O)O)C(=O)N[C@@H](Cc1c[nH]c2ccccc12)C(=O)N[C@@H](CCCCNC(=O)CO/N=C(\C)[C@]1(O)Cc2c(O)c3c(c(O)c2[C@@H](O[C@H]2C[C@H](N)[C@H](O)[C@H](C)O2)C1)C(=O)c1c(OC)cccc1C3=O)C(=O)N1CCC[C@H]1C(=O)NCC(N)=O,Active,,Dose-dependent effect,37.4 µM,Dose-dependent effect,Stable,,Active,6.8 µM,logP [10]: -0.596; Drug uptake (MCF7 [11]): 41.3%
COc1cccc2c1C(=O)c1c(O)c3c(c(O)c1C2=O)C[C@@](O)(/C(C)=N/OCC(=O)NCCCC[C@H](NC(=O)[C@H](Cc1c[nH]c2ccccc12)NC(=O)[C@H](CC(=O)O)NC(=O)[C@H](Cc1cnc[nH]1)NC(=O)[C@H](CCCCNC(=O)C(C)C)NC(=O)[C@H](Cc1c[nH]c2ccccc12)NC(=O)[C@H](Cc1cnc[nH]1)NC(=O)[C@@H]1CCC(=O)N1)C(=O)N1CCC[C@H]1C(=O)NCC(N)=O)C[C@@H]3O[C@H]1C[C@H](N)[C@H](O)[C@H](C)O1,Active,Unstable,Dose-dependent effect,2 µM,Dose-dependent effect,Stable,90%,Active,2.2 µM,Drug uptake (HT-29 [12]): 99.9%; metabolised at 4 h [13]: 60%; remaining at 6 h [14]: 10%; Drug uptake (MCF7 [15]): 93.3%; Drug uptake (HT-29 [16]): 96.9%; Drug uptake (MCF7 [17]): 99.7%
COc1cccc2c1C(=O)c1c(O)c3c(c(O)c1C2=O)C[C@@](O)(/C(C)=N/OCC(=O)NCCCC[C@@H](NC(=O)[C@H](Cc1ccc(O)cc1)NC(=O)[C@H](CO)NC(=O)[C@H](Cc1c[nH]c2ccccc12)NC(=O)[C@H](Cc1cnc[nH]1)NC(=O)[C@@H]1CCC(=O)N1)C(=O)N[C@@H](CC(C)C)C(=O)N[C@@H](CCCNC(=N)N)C(=O)N1CCC[C@H]1C(=O)NCC(N)=O)C[C@@H]3O[C@H]1C[C@H](N)[C@H](O)[C@H](C)O1,,,Dose-dependent effect,20.2 µM,Dose-dependent effect,,,,4.1 µM,IC50 [18]: 0.0165 µM; IC50 [19]: 0.00162 µM
CCC(=O)NCCCC[C@H](NC(=O)[C@H](Cc1c[nH]c2ccccc12)NC(=O)[C@H](Cc1cnc[nH]1)NC(=O)[C@@H]1CCC(=O)N1)C(=O)N[C@@H](Cc1cnc[nH]1)C(=O)N[C@@H](CC(=O)O)C(=O)N[C@@H](Cc1c[nH]c2ccccc12)C(=O)N[C@@H](CCCCNC(=O)CO/N=C(\C)[C@]1(O)Cc2c(O)c3c(c(O)c2[C@@H](O[C@H]2C[C@H](N)[C@H](O)[C@H](C)O2)C1)C(=O)c1c(OC)cccc1C3=O)C(=O)N1CCC[C@H]1C(=O)NCC(N)=O,Active,Unstable,Dose-dependent effect,17.2 µM,Dose-dependent effect,Stable,45%,Active,3.6 µM,
COc1cccc2c1C(=O)c1c(O)c3c(c(O)c1C2=O)C[C@@](O)(/C(C)=N/OCC(=O)NCCCC[C@H](NC(=O)[C@H](Cc1c[nH]c2ccccc12)NC(=O)[C@H](CC(=O)O)NC(=O)[C@H](Cc1cnc[nH]1)NC(=O)[C@H](CCCCN)NC(=O)[C@H](Cc1c[nH]c2ccccc12)NC(=O)[C@H](Cc1cnc[nH]1)NC(=O)[C@@H]1CCC(=O)N1)C(=O)N1CCC[C@H]1C(=O)NCC(N)=O)C[C@@H]3O[C@H]1C[C@H](N)[C@H](O)[C@H](C)O1,,,Dose-dependent effect,8.1 µM,Dose-dependent effect,,,,2.6 µM,
